From ChEMBL document CHEMBL1142565, “Prenylbicyclogermacrane diterpenoids from the formosan soft coral Nephthea pacifica” (2005) come the findings set out here.

Converted amounts (≈) assume the structure as drawn.

Assay [1] concerns P388. Put plainly: Cytotoxicity against mouse P388 cells at 0.5 to 50 ug/ml. The assay is classed as functional, cell-based. An outline of the steps:
(§1)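 Cells tested at three concentrations (50, 5 and 0.5 μg/mL). HT-29 (human colon adenocarcinoma) obtained from ATCC. P-388 (mouse lymphocytic leukemia) line supplied by an outside laboratory. Assay otherwise run per a previously described procedure.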

The subject of the next assay is HT-29. Put plainly: Cytotoxicity against human HT-29 cells 0.5 to 50 ug/ml. It is filed as functional, cell-based. A digest of the protocol:
as §1

In assay [2] the test system is P388. Put plainly: Cytotoxicity against mouse P388 cells. The assay is classed as functional. Particulars: read-out: ED50 (the source's name). A digest of the protocol:
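P-388 mouse lymphocytic leukemia cells, supplied by an academic laboratory. Test compounds were run at three concentrations (50, 5 and 0.5 μg/mL), following a previously described cytotoxicity procedure.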

For `CC(=O)O[C@H]1/C=C(\C)CC[C@](C)(C/C=C/C(C)(C)OO)[C@H]2C[C@@H]2[C@@](C)(O)C1`, the Activity entry in the assay with P388 [1] and in the assay with HT-29 was “Not toxic” each time.
Take `C=C(C)C(O)CC[C@@]1(C)CC[C@]2(C)O[C@H]2CC[C@](C)(O)[C@H]2C[C@@H]21` (stereo not given in full): the Activity entry in the assay with P388 [1] and with HT-29 was “Not toxic” throughout.
For `C=C(C)C(CC[C@@]1(C)CC[C@]2(C)O[C@H]2CC[C@](C)(O)[C@H]2C[C@@H]21)OO` (stereo not given in full), the Activity result in the assay on P388 [1] and in the assay on HT-29 was “Not toxic” in each case.
In the case of `C=C1CC/C=C(\C)CC[C@](C)(CCC=C(C)C)[C@H]2C[C@H]12`, the Activity entry with P388 [1] and in the assay on HT-29 was “Not toxic” in each case.
Consider `C=C(C)C(CC[C@@]1(C)CC/C(C)=C/[C@H](OC(C)=O)C[C@](C)(O)[C@H]2C[C@@H]21)OO` (stereo not given in full) [PACIFICIN H], for which the EC50 with P388 [2] was 2.01 µg/mL (≈ 5.28 µM). Besides, the Activity entry in the assay on HT-29 is “Not toxic”.
Regarding `CC(C)=CCC[C@@]1(C)CC[C@]2(C)O[C@H]2CC[C@](C)(O)[C@H]2C[C@@H]21`, the Activity result in the assay on P388 [1] and in the assay with HT-29 was “Not toxic” throughout.
In the case of `C/C1=C\CC[C@](C)(O)[C@H]2C[C@@H]2[C@@](C)(C/C=C/C(C)(C)O)CC1`, the Activity entry in the assay with P388 [1] and in the assay on HT-29 was “Not toxic” in each case.
On to `CC(C)(O)/C=C/C[C@@]1(C)CC[C@]2(C)O[C@H]2CC[C@](C)(O)[C@H]2C[C@@H]21`, for which the Activity entry with P388 [1] and in the assay with HT-29 was “Not toxic” each time.
On to `C=C1CC/C=C(\C)CC[C@](C)(C/C=C/C(C)(C)O)[C@H]2C[C@H]12`, for which the Activity entry in the assay with P388 [1] and in the assay on HT-29 was “Not toxic” each time.
`CC(C)(/C=C/C[C@@]1(C)CC[C@]2(C)O[C@H]2CC[C@](C)(O)[C@H]2C[C@@H]21)OO` [PACIFICIN C]: in the assay on P388 [2], the EC50 stood at 1.44 µg/mL (≈ 4.25 µM). Further, the Activity entry in the assay with HT-29 is “Not toxic”.
